Measured values from ChEMBL document CHEMBL3244142, “Antifungal properties of 2-bromo-3-fluorosuccinic acid esters and related compounds” (1977).
In brackets after ≈: the same amount, converted by molar mass.

Key:
[1] = system: Aspergillus niger; assay: Antifungal activity against Aspergillus niger ATCC 1004 at pH 5.6 after 5 days in presence of 10% beef serum; format: functional
Summary of the method: (§1)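 Agar-dilution MIC in Sabouraud dextrose agar at pH 5.6 or 7.0, with or without 10% beef serum. Plates were incubated at 28 °C for 5 days. MIC is the lowest concentration (µg/mL) giving 100% inhibition. Steps were 1 µg/mL up to 10, 2 µg/mL from 10–20, and 10 µg/mL from 20–100; 100 µg/mL was the top level, and no inhibition there is scored as >100.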

[2] = system: Aspergillus niger; assay: Antifungal activity against Aspergillus niger ATCC 1004 at pH 5.6 after 5 days in absence of 10% beef serum; format: functional; summary of the method: as §1
[3] = system: Candida albicans; assay: Antifungal activity against Candida albicans ATCC 10231 at pH 7 after 20 h in absence of 10% beef serum; settings: ATCC 10231, 20 h
[4] = system: Candida albicans; assay: Antifungal activity against Candida albicans ATCC 10231 at pH 7 after 5 days in presence of 10% beef serum; format: functional
[5] = system: Aspergillus niger; assay: Antifungal activity against Aspergillus niger ATCC 1004 at pH 7 after 5 days in absence of 10% beef serum; format: functional; summary of the method: as §1
[6] = system: Candida albicans; assay: Antifungal activity against Candida albicans ATCC 10231 at pH 5.6 after 20 h in absence of 10% beef serum; settings: ATCC 10231, 20 h
[7] = system: Mucor mucedo; assay: Antifungal activity against Mucor mucedo ATCC 7941 at pH 5.6 after 20 h in presence of 10% beef serum; settings: ATCC 7941, 20 h
[8] = system: Mucor mucedo; assay: Antifungal activity against Mucor mucedo ATCC 7941 at pH 7 after 5 days in presence of 10% beef serum; format: functional
[9] = system: Candida albicans; assay: Antifungal activity against Candida albicans ATCC 10231 at pH 5.6 after 5 days in presence of 10% beef serum; format: functional
[10] = system: Trichophyton mentagrophytes; assay: Antifungal activity against Trichophyton mentagrophytes ATCC 9129 at pH 7 after 5 days in presence of 10% beef serum; format: functional; summary of the method: as §1
[11] = system: Trichophyton mentagrophytes; assay: Antifungal activity against Trichophyton mentagrophytes ATCC 9129 at pH 5.6 after 5 days in absence of 10% beef serum; format: functional; summary of the method: as §1
[12] = system: Mucor mucedo; assay: Antifungal activity against Mucor mucedo ATCC 7941 at pH 7 after 20 h in absence of 10% beef serum; settings: ATCC 7941, 20 h
[13] = system: Mucor mucedo; assay: Antifungal activity against Mucor mucedo ATCC 7941 at pH 5.6 after 5 days in absence of 10% beef serum; format: functional
[14] = system: Trichophyton mentagrophytes; assay: Antifungal activity against Trichophyton mentagrophytes ATCC 9129 at pH 7 after 5 days in absence of 10% beef serum; format: functional; summary of the method: as §1
[15] = system: Aspergillus niger; assay: Antifungal activity against Aspergillus niger ATCC 1004 at pH 7 after 5 days in presence of 10% beef serum; format: functional; summary of the method: as §1
[16] = system: Trichophyton mentagrophytes; assay: Antifungal activity against Trichophyton mentagrophytes ATCC 9129 at pH 5.6 after 5 days in presence of 10% beef serum; format: functional; summary of the method: as §1
[17] = system: Mucor mucedo; assay: Antifungal activity against Mucor mucedo ATCC 7941 at pH 7 after 20 h in presence of 10% beef serum; settings: ATCC 7941, 20 h
[18] = system: Mucor mucedo; assay: Antifungal activity against Mucor mucedo ATCC 7941 at pH 5.6 after 5 days in presence of 10% beef serum; format: functional
[19] = system: Mucor mucedo; assay: Antifungal activity against Mucor mucedo ATCC 7941 at pH 7 after 5 days in absence of 10% beef serum; format: functional
[20] = system: Candida albicans; assay: Antifungal activity against Candida albicans ATCC 10231 at pH 5.6 after 5 days in absence of 10% beef serum; format: functional
[21] = system: Candida albicans; assay: Antifungal activity against Candida albicans ATCC 10231 at pH 7 after 5 days in absence of 10% beef serum; format: functional
[22] = Aspergillus niger, ATCC 1004, 120 h, read-out: MIC
[23] = Candida albicans, ATCC 10231, 120 h, read-out: MIC
[24] = Trichophyton mentagrophytes, ATCC 9129, 120 h, read-out: MIC
[25] = Mucor mucedo, ATCC 7941, 120 h, read-out: MIC

Structure (SMILES)	MIC [1, 22] [µg/mL]	MIC [2] [µg/mL]	MIC [3] [µg/mL]	MIC [4, 23] [µg/mL]	MIC [5, 22] [µg/mL]	MIC [6] [µg/mL]	MIC [7] [µg/mL]	MIC [8] [µg/mL]	MIC [9, 23] [µg/mL]	MIC [10, 24] [µg/mL]	MIC [11, 24] [µg/mL]	MIC [12] [µg/mL]	MIC [13, 25] [µg/mL]	MIC [14] [µg/mL]	MIC [15] [µg/mL]	MIC [16] [µg/mL]	MIC [2, 22] [µg/mL]	MIC [17] [µg/mL]	MIC [14, 24] [µg/mL]	MIC [15, 22] [µg/mL]	further results
COC(=O)C(Br)C(Br)C(=O)OC (stereo in doubt)	50	30 (≈ 98.7 µM)	50 (≈ 165 µM)	70	60 (≈ 197 µM)	20 (≈ 65.8 µM)	14	30	30	20	2 (≈ 6.58 µM)	12 (≈ 39.5 µM)	6 (≈ 19.7 µM)	9 (≈ 29.6 µM)	90	12					
COC(=O)[C@H](F)[C@@H](Br)C(=O)OC (relative stereo)	14		16 (≈ 65.8 µM)	16	30 (≈ 123 µM)	6 (≈ 24.7 µM)	12		8	6	< 1	14 (≈ 57.6 µM)	12 (≈ 49.4 µM)				12 (≈ 49.4 µM)	20	3 (≈ 12.3 µM)	40	MIC [16, 24]: 3 µg/mL
COC(=O)C(Br)C(Br)C(=O)OC (racemic)		14 (≈ 46.1 µM)						14						4 (≈ 13.2 µM)	40	4					MIC [1]: 30 µg/mL; MIC [4]: 60 µg/mL; MIC [18]: 9 µg/mL; MIC [19]: 8 µg/mL (≈ 26.3 µM); MIC [5]: 40 µg/mL (≈ 132 µM); MIC [20]: 16 µg/mL (≈ 52.6 µM); MIC [9]: 20 µg/mL; MIC [10]: 10 µg/mL; MIC [11]: 2 µg/mL (≈ 6.58 µM); MIC [13]: 6 µg/mL (≈ 19.7 µM); MIC [21]: 30 µg/mL (≈ 98.7 µM)
COC(=O)[C@@H](F)[C@@H](Br)C(=O)OC (relative stereo)	20		20 (≈ 82.3 µM)	30	40 (≈ 165 µM)	9 (≈ 37 µM)	8		14	5	< 1	8 (≈ 32.9 µM)	7 (≈ 28.8 µM)				20 (≈ 82.3 µM)	12	2 (≈ 8.23 µM)	40	MIC [16, 24]: 2 µg/mL
